Source: PMC3270411 (Chemistry & biology, 2012)

Key:
p38a = p38a (Homo sapiens, UniProt Q16539); experiment: KiNativ cellular kinase profiling; format: cell-based; details: A375 cells, 1 μM, 3 hours
JNK = experiment: pulse-chase ATP-biotin binding kinetics assay in A375 cells; format: cell-based; details: same pulse-chase protocol
Method in brief: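 A375 cells treated with 1 μM test compound for 1–5 h, then washed three times in PBS. Lysed in NP-40/CHAPS buffer for 30 min at 4°C, cleared, and gel-filtered into HEPES kinase buffer (about 5–15 mg/ml protein). Lysate labelled with 5 μM ATP-biotin probe for 1 h, reduced with DTT, alkylated with iodoacetamide, and pulled down on streptavidin for 2 h. Read-out: SDS-PAGE and JNK immunoblot.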

PIK3C3 = PIK3C3 (Homo sapiens, UniProt Q8NEB9); experiment: KiNativ cellular kinase profiling; format: cell-based; details: A375 cells, 1 μM, 3 hours, PIK3C3, labeling site ATP
Chain of PIK3C3 (Q8NEB9 whole entry): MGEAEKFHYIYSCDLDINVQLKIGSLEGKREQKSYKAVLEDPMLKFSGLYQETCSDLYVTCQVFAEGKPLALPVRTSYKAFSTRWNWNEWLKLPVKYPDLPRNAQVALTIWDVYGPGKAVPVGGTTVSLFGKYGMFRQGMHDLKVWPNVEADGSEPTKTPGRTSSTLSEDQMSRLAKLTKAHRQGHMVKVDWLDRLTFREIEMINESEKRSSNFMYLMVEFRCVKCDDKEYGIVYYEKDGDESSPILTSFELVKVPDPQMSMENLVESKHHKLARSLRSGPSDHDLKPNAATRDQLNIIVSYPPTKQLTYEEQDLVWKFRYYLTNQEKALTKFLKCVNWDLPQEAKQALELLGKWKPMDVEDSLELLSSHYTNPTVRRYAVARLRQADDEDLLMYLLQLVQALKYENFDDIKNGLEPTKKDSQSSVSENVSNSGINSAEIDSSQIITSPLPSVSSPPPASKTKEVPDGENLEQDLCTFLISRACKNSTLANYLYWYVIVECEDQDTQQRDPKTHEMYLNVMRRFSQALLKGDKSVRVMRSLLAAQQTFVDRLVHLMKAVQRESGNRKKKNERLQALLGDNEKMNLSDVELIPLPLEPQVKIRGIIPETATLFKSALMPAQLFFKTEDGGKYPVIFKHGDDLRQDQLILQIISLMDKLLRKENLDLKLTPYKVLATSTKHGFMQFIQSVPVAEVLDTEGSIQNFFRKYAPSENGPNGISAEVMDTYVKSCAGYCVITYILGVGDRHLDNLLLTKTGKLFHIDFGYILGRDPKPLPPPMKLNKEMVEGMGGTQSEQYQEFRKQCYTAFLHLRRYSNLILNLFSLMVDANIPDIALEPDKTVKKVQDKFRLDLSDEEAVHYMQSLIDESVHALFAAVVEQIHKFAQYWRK

DNAPK = DNAPK (Homo sapiens, UniProt P78527); experiment: KiNativ cellular kinase profiling; format: cell-based; details: A375 cells, 1 μM, 3 hours, labeling site ATP
[1] = system: c-Jun phosphorylation in HeLa and A375 cells; experiment: cellular c-Jun phosphorylation, statements for both assay formats; format: cell-based; details: relative to JNK-IN-5
PIP4K2C = biological target: T1, PIP4K2C (Homo sapiens, UniProt Q8TBX8); experiment: KiNativ cellular kinase profiling; format: cell-based; details: A375 cells, 1 μM, 3 hours, labeling site ATP
T1 sequence (Q8TBX8 1-421): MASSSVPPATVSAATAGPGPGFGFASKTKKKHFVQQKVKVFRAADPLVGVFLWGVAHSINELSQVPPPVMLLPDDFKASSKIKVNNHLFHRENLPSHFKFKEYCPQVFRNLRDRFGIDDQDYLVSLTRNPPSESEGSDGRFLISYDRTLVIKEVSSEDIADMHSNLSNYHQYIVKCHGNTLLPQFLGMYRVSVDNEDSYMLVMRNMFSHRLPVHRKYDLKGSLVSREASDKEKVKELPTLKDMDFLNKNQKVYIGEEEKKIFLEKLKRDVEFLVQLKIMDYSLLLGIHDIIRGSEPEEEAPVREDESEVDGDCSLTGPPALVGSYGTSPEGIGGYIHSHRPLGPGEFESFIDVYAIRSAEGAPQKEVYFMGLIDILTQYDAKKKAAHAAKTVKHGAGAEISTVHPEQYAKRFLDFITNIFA

IRAK1 [2] = biological target: T2, IRAK1 (Homo sapiens, UniProt P51617); experiment: KiNativ cellular kinase profiling; format: cell-based; details: for Percent inhibition of kinase labeling by ATP-biotin: A375 cells, 1 μM, 3 hours, IRAK1, labeling site Lys2; for inhibition at 1 µM: A-375, read-out: Percent inhibition of kinase labeling by ATP-biotin
T2 sequence (P51617 whole entry, species assumed): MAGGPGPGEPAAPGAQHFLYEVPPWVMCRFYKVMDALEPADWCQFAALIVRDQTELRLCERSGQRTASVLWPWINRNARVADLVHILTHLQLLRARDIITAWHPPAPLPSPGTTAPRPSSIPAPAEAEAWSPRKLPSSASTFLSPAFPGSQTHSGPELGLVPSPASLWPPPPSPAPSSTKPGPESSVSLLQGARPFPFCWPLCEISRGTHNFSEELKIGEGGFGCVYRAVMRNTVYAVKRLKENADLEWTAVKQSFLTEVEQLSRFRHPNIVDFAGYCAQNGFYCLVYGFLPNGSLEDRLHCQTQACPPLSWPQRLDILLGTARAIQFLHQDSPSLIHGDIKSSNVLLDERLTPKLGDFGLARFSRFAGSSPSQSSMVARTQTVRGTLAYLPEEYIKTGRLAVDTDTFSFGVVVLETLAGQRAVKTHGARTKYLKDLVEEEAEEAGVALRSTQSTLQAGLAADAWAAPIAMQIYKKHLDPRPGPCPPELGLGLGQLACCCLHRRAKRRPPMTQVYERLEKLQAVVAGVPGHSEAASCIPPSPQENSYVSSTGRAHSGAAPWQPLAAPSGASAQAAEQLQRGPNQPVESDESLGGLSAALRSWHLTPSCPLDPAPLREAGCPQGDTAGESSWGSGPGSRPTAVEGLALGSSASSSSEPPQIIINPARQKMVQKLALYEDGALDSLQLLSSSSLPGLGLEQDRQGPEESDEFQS

[3] = system: panel of 442 distinct kinases; experiment: KINOMEscan kinase-binding panel
IRAK1 [4] = biological target: T2, IRAK1; experiment: follow-up IC50 determination after enzymatic panel; format: biochemical
IRAK1 [5] = biological target: T2, IRAK1; experiment: enzymatic kinase assay on potential off-target; format: biochemical; details: IC50 (nM) (enzymatic) IRAK1
ERK8 = ERK8 (Homo sapiens, UniProt Q8TD08); experiment: follow-up IC50 determination after enzymatic panel; format: biochemical
Chain of ERK8 (Q8TD08 whole entry): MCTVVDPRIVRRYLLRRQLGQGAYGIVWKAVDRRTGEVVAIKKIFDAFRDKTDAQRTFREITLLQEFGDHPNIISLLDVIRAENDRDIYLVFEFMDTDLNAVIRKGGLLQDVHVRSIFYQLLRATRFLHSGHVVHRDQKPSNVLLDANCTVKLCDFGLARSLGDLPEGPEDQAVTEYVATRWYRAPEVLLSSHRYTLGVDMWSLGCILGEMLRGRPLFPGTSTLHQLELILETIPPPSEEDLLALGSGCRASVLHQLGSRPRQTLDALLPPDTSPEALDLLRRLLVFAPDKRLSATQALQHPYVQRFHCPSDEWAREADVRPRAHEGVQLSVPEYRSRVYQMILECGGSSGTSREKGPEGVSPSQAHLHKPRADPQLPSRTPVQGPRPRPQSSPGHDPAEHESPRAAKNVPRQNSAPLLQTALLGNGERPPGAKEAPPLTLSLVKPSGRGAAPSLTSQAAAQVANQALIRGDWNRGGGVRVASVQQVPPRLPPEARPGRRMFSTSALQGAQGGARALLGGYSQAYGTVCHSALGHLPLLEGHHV

[6] = system: potential additional kinase targets; experiment: follow-up biochemical and binding assays on potent binding targets; details: enzymatic assay or dissociation constant follow-up
JNK3 = JNK3 (Homo sapiens, UniProt P53779); experiment: intact protein mass spectrometry of inhibitor-labeled JNK3; format: binding; details: incubation with JNK3, electrospray mass spectrometry
Chain of JNK3 (P53779 whole entry): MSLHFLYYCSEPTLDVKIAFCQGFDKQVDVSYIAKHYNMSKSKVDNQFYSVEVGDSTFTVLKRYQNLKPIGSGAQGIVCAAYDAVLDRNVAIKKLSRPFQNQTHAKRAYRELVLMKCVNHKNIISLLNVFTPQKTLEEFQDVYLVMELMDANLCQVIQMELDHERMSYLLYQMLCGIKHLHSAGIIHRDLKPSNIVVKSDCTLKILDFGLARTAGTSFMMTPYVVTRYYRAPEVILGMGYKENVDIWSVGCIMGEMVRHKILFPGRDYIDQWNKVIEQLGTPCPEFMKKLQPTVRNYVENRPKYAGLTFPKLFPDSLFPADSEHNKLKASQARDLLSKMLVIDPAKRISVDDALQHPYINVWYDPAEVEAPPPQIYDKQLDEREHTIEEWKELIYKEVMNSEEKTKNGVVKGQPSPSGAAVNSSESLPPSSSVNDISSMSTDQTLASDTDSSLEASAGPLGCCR

KIT(L576P) = KIT(L576P) (Homo sapiens, UniProt P10721, L576P); experiment: KinomeScan dissociation constant; format: binding
NUAK1 = NUAK1 (Homo sapiens, UniProt O60285); experiment: follow-up IC50 determination after enzymatic panel; format: biochemical
Chain of NUAK1 (O60285 whole entry): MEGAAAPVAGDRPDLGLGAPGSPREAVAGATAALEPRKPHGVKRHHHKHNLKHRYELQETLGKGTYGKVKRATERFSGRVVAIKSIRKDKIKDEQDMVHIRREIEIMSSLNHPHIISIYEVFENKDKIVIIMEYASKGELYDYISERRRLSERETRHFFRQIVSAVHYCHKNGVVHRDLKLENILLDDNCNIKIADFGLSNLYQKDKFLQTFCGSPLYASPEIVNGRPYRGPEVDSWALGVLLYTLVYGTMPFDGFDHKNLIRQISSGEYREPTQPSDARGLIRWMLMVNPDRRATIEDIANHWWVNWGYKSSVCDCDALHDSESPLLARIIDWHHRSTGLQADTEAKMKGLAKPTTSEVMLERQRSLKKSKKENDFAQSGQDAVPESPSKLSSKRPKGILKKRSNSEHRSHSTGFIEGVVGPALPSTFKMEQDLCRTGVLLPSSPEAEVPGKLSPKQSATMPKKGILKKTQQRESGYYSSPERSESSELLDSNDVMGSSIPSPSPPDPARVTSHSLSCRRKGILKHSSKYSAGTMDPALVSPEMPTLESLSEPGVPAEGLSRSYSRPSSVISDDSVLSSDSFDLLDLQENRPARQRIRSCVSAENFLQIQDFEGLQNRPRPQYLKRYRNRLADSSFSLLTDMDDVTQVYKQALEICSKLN

KIT(V559D,T670I) = KIT(V559D,T670I) (Homo sapiens, UniProt P10721, T670I/V559D); experiment: KinomeScan dissociation constant; format: binding
Chain of KIT(V559D,T670I) (P10721 26-976 V559D/T670I): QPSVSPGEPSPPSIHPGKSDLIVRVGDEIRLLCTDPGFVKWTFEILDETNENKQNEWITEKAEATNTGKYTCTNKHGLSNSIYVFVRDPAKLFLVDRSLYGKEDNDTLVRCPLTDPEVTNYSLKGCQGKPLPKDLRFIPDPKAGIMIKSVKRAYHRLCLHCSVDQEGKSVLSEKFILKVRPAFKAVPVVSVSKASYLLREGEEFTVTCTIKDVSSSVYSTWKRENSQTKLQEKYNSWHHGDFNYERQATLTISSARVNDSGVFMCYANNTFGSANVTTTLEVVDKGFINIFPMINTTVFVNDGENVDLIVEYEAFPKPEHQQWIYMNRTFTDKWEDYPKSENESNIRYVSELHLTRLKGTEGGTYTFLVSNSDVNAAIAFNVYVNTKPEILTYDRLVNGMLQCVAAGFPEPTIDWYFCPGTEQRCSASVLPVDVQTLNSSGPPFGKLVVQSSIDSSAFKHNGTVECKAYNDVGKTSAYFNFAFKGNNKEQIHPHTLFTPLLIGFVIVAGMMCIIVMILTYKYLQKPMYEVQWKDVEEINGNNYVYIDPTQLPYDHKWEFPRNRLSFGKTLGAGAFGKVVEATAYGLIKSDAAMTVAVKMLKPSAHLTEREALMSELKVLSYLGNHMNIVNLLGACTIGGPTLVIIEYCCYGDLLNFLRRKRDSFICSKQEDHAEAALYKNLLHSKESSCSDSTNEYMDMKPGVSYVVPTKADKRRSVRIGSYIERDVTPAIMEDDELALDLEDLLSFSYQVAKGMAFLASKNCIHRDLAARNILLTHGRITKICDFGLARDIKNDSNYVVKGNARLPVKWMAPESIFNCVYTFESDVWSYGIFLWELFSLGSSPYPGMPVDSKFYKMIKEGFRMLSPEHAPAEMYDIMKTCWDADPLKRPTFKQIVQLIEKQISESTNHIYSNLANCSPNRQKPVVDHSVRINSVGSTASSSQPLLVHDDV

MET(M250T) = MET(M250T) (Homo sapiens, UniProt P08581, M1250T); experiment: enzymatic kinase assay on potential off-target; format: biochemical
Chain of MET(M250T) (P08581 956-1390 M1250T limits assumed): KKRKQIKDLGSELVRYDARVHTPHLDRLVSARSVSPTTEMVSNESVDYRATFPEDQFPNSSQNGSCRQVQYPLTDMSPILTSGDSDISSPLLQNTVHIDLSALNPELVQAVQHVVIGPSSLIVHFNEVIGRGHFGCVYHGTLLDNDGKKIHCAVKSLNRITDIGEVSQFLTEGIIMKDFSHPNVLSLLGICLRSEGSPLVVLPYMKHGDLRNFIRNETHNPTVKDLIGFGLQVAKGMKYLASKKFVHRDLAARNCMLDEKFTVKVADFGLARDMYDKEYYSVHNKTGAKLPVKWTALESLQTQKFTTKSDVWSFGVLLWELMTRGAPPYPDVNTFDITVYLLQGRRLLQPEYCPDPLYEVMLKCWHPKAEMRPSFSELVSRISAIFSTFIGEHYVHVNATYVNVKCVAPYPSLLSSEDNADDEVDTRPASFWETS

Chain of p38a (Q16539 whole entry): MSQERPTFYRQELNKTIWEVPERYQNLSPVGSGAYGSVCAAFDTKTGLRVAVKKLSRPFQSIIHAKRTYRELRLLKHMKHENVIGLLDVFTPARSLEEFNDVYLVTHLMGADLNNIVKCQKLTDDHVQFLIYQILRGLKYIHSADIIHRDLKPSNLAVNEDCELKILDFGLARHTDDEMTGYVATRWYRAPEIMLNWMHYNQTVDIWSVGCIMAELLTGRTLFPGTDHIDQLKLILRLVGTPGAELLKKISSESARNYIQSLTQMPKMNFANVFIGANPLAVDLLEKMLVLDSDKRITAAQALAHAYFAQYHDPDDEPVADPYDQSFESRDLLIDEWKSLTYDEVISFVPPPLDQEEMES

Row | SMILES | Percent inhibition of kinase labeling by ATP-biotin (p38a; labeling site Lys2) | Percent inhibition of kinase labeling by ATP-biotin (p38a; labeling site Other) | Percent inhibition of kinase labeling by ATP-biotin (PIK3C3; first of two table lines) | Percent inhibition of kinase labeling by ATP-biotin (PIK3C3; second of two table lines) | Percent inhibition of kinase labeling by ATP-biotin (DNAPK; first of two table lines) | Percent inhibition of kinase labeling by ATP-biotin (DNAPK; second of two table lines) | Percent inhibition of kinase labeling by ATP-biotin (PIP4K2C; first of two table lines) | Percent inhibition of kinase labeling by ATP-biotin (PIP4K2C; second of two table lines) | Percent inhibition of kinase labeling by ATP-biotin (IRAK1 [2]) | inhibition at 1 µM (IRAK1 [2]) | other results
1 | CCC(=O)Nc1cccc(C(=O)Nc2ccc(Nc3nccc(-c4cccnc4)n3)cc2)c1 [JNK-IN-6] | 32.6% | 12.4% | 26.5% | 3.1% | 51.1% | 31.7% | −4.7% | 35.7% | −4.6% |  | protection of JNK from labeling by ATP-biotin (JNK): incapable of protecting JNK from labeling by ATP-biotin; fold loss in potency / fold higher IC50 for cellular JNK inhibition [1]: 50 fold
2 | CN(C)C/C=C/C(=O)Nc1cccc(C(=O)Nc2ccc(Nc3nccc(-c4cccnc4)n3)cc2)c1 [JNK-IN-7] |  |  |  |  |  |  |  |  |  | 81% | number of kinases with binding inhibition of 95% or more ([3]; 1.0 μM): approximately 14 kinases; IC50 (IRAK1 [4]): < 200 nM; IC50 (IRAK1 [5]): ~10 nM; IC50 (ERK8): < 200 nM; number of additional kinases with Kd or IC50 of 100 nM or less [6]: eight; covalent modification of JNK3 (mass spectrometry) (JNK3): addition of a single molecule of inhibitor to the protein and labeling of Cys154; Kd (KIT(L576P)): 40 nM; IC50 (NUAK1): < 200 nM
3 | Cc1cc(NC(=O)c2cccc(NC(=O)/C=C/CN(C)C)c2)ccc1Nc1nccc(-c2cccnc2)n1 [JNK-IN-8] |  |  |  |  |  |  |  |  |  | 0.8% | Kd (KIT(V559D,T670I)): 56 nM; IC50 (MET(M250T)): > 10000 nM
4 | CN(C)C/C=C/C(=O)Nc1cccc(C(=O)Nc2ccc(Nc3nccc(-c4c(-c5ccccc5)nn5ccccc45)n3)cc2)c1 [JNK-IN-11] |  |  |  |  |  |  |  |  |  | 5.4% | 
5 | CN(C)C/C=C/C(=O)Nc1cccc(C(=O)Nc2ccc(Nc3nccc(/C(C#N)=C4\Nc5ccccc5S4)n3)cc2)c1 [JNK-IN-12] | −28% | −13.8% | 7.5% | −0.5% | −65.4% | −80.7% | 43.9% | 42.6% | −14.9% |  | S (10) score (ratio number of kinases inhibited more than 90 percent) ([3]; screening concentration 1 μM): 0.025
